Data set [1] concerns Plasma. The data set is described as follows: Anticoagulant potency in human plasma assessed as concentration required to double the time to clot formation by PT assay. In kind it is functional. Put shortly: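 Human normal plasma mixed with compound dilutions in DMSO (1.5 µL into 48.5 µL), preincubated 4 min at 37 °C, clotting started with thromboplastin and timed on an automatic coagulometer. Prolongation relative to DMSO; concentration doubling clotting time derived by least-squares regression; mean of duplicates.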

In a further data set the target is Coagulation factor X (Homo sapiens, UniProt P00742). Description: Inhibition of human factor 10a.
The next data set concerns the target CYP3A4 (Homo sapiens, UniProt P08684). The data set is described as follows: Inhibition of CYP3A4 expressed in human B-lymphoblastoid cells at 10 uM. Type of data set: ADME, cell-based. The essentials:
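Recombinant CYP3A4 (10 nM, from CYP3A4-expressing human B-lymphoblastoid cells) incubated with 100 µM testosterone and 10 µM test compound for 30 min at 37 °C; 6β-hydroxytestosterone formation quantified by HPLC-UV.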

For data set [2], the system named is Plasma. The data set is described as follows: Anticoagulant activity in mouse plasma assessed as ratio of prothrombin time in drug to untreated control at 30 mg/kg, po. In kind it is functional. Put shortly: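 Male ICR mice (30-35 g), fasted >12 h, dosed orally at 30 mg/kg as suspension in 0.5% methylcellulose; vehicle controls. Citrated aortic blood drawn 1 h post-dose under pentobarbital anaesthesia, spun 1000g 10 min to platelet-poor plasma. PT on 50 µL plasma preincubated 4 min at 37 °C, started with thromboplastin; clotting time expressed relative to control group (n = 3).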

Data set [3] relates to Plasma. The data set is described as follows: Anticoagulant potency in mouse plasma assessed as concentration required to double the time to clot formation by PT assay. Type of data set: functional.
Another data set in a line: physchem. To be noted: buffer, pH 7.4.
The nature of data set [4]: Basicity, pKa by titration method. In kind it is physicochemical.

Coagulation factor X, sequence (P00742 41-179 limits assumed): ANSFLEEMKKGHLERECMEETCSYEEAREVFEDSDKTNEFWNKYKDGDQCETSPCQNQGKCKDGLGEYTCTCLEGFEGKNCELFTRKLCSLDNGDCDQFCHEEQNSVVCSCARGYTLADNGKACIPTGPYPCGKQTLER
Coagulation factor X, sequence (P00742 235-488 limits assumed): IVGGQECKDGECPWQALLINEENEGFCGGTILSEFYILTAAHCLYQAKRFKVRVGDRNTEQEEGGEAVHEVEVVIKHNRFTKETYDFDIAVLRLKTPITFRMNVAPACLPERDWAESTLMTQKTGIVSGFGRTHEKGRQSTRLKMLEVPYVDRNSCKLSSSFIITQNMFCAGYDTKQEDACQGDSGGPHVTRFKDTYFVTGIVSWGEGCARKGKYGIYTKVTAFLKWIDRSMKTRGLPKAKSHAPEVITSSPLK
CYP3A4, sequence (P08684 whole entry): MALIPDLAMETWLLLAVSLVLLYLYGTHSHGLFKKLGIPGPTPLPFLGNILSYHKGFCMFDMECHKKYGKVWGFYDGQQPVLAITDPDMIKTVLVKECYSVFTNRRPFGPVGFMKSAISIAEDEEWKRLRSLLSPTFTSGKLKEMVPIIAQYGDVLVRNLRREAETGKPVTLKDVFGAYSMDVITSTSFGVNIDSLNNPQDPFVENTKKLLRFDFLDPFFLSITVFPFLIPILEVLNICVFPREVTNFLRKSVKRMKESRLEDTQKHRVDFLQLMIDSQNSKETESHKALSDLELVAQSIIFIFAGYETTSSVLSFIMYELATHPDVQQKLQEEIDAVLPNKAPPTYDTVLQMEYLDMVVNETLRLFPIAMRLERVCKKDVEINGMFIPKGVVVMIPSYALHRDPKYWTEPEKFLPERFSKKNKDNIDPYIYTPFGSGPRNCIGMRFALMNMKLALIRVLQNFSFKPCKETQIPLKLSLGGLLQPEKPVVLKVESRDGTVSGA

The IC50 is the concentration at which inhibition is half-maximal. With `Cc1nccn1CCCC1CCN(C(=O)CCS(=O)(=O)c2ccc3cc(Cl)ccc3c2)CC1`, the Activity in the data set on Plasma [1] is >10 µM. Further, on Coagulation factor X, the IC50 was found to be 460 nM.
What is called inhibition is the relative decrease from the control value, in per cent. Low values mean little suppression, high ones strong suppression. Regarding `Cc1nccn1CCN1CCN(C(=O)CCS(=O)(=O)c2ccc3cc(Cl)ccc3c2)CC1`, the Activity in the data set on Plasma [1] was 0.99 µM; in the data set with Plasma [3], 2.1 µM. In addition, the IC50 against Coagulation factor X worked out at 54 nM. Testing at 10 µM against CYP3A4 gave an inhibition of 53%. For the same molecule, in the data set with Plasma [2], the Ratio was found to be 1.1.
Turning to `O=C(CCS(=O)(=O)c1ccc2cc(Cl)ccc2c1)N1CCN(c2cccc3nc(CO)cn23)CC1`, inhibition against Coagulation factor X was half-maximal at 9.7 nM (IC50).
Broadly, the logD is lipophilicity at a set pH, counting ionised and neutral species. One may read the pKa as the negative logarithm of the acid dissociation constant. A lower pKa goes with a stronger acid or weaker base. As to `Cc1ncc2n1C(=O)N(N1CCN(C(=O)CCS(=O)(=O)c3ccc4cc(Cl)ccc4c3)CC1)C2`, the pH-dependent lipophilicity (logD) in “physchem” was found to be 2.1. In addition, the results for the Activity with Plasma [1] and in the data set on Plasma [3] were 0.61 µM and 0.9 µM, respectively. In addition, it took 6.9 nM to reach half-maximal inhibition on Coagulation factor X (IC50). On CYP3A4, this molecule gave an inhibition at 10 µM of 38%. Also, the Ratio with Plasma [2] was 2.8. The same molecule yielded a pKa in data set [4] of 5.
Consider `Cn1ccnc1C1CCN(C(=O)CCS(=O)(=O)c2ccc3cc(Cl)ccc3c2)CC1`, for which the Activity in the data set with Plasma [1] amounted to 2.1 µM. Also, at Coagulation factor X, the IC50 worked out at 56 nM.
As for `Cc1nc(C)n2c1CN(C1CCN(C(=O)CCS(=O)(=O)c3ccc4cc(Cl)ccc4c3)CC1)C2=O`, the logD in the data set “physchem” is 2.5. The Activity in the data set on Plasma [1] was 1.2 µM; in the data set on Plasma [3], 2.5 µM. In addition, 5.3 nM corresponded to half-maximal inhibition against Coagulation factor X (IC50). The inhibition at 10 µM on CYP3A4 came out at 62%. Further, in the data set on Plasma [2], the Ratio is 2. The pKa in data set [4] is 5.4.
In the case of `O=C(CCS(=O)(=O)c1ccc2cc(Cl)ccc2c1)N1CCC(c2cnc3n2CCCC3)CC1`, in the data set “physchem”, the logD was determined as 2.2. Also, the Activity with Plasma [1] stood at 0.48 µM; in the data set with Plasma [3] it was 3 µM. Inhibition at Coagulation factor X was half-maximal at 23 nM (IC50). For the same molecule, the inhibition at 10 µM against CYP3A4 was 42%. The Ratio in the data set on Plasma [2] is on record as 1.1. For the same molecule, in data set [4], the pKa came to 8.2.
`O=C(CCS(=O)(=O)c1ccc2cc(Cl)ccc2c1)N1CCC(c2cnc3ccccn23)CC1` returned a logD in the data set “physchem” of 2.5. In addition, in the data set on Plasma [1], the Activity came to 2.2 µM. The molecule further registered an IC50 at Coagulation factor X of 12 nM. The molecule further had a pKa in data set [4] of 5.9.
With `Cc1ncc(C2CCN(C(=O)CCS(=O)(=O)c3ccc4cc(Cl)ccc4c3)CC2)n1C`, the Activity in the data set on Plasma [1] amounted to 0.56 µM; in the data set with Plasma [3], 3.4 µM. This molecule also came in with an inhibition at 10 µM against CYP3A4 of 25%. The pKa in data set [4] is 8.2.
In the case of `CCCc1nccn1C1CCN(C(=O)CCS(=O)(=O)c2ccc3cc(Cl)ccc3c2)CC1`, the Activity in the data set with Plasma [1] came to 2 µM. For the same molecule, the IC50 at Coagulation factor X was determined as 230 nM.
`O=C(CCS(=O)(=O)c1ccc2cc(Cl)ccc2c1)N1CCC(c2cnc[nH]2)CC1`: in the data set “physchem”, the pH-dependent lipophilicity (logD) is 2. Moreover, the Activity with Plasma [1] came out at 3 µM. The molecule further had an IC50 against Coagulation factor X of 170 nM. In addition, the pKa in data set [4] was determined as 6.9.
Taken in the same sequence, the figures for `Cc1ncc(C2CCN(C(=O)CCS(=O)(=O)c3ccc4cc(Cl)ccc4c3)CC2)[nH]1` were 2, 2.5 µM, 120 nM and 7.9.
With `O=C(CCS(=O)(=O)c1ccc2cc(Cl)ccc2c1)N1CCC(n2ccnc2)CC1`, in the data set with Plasma [1], the Activity stood at 7 µM. The molecule also yielded an IC50 at Coagulation factor X of 1400 nM.
Taken in the same sequence, the figures for `CCc1nccn1C1CCN(C(=O)CCS(=O)(=O)c2ccc3cc(Cl)ccc3c2)CC1` were 1 µM and 160 nM.
Consider `Cc1nccn1CCCCC1CCN(C(=O)CCS(=O)(=O)c2ccc3cc(Cl)ccc3c2)CC1`, for which the Activity in the data set with Plasma [1] was >10 µM. Also, it took 300 nM to reach half-maximal inhibition at Coagulation factor X (IC50).
As for `O=C(CCS(=O)(=O)c1ccc2cc(Cl)ccc2c1)N1CCC(c2ncc[nH]2)CC1`, the Activity in the data set with Plasma [1] is >10 µM. The same molecule displayed an IC50 against Coagulation factor X of 1600 nM.
In the case of `Cc1nccn1C1CCN(C(=O)CCS(=O)(=O)c2ccc3cc(Cl)ccc3c2)CC1`, the Activity turned out to be 0.99 µM in the data set with Plasma [1] and 3.3 µM in the data set with Plasma [3]. This molecule returned a concentration for half-maximal inhibition (IC50) against Coagulation factor X of 170 nM. The inhibition at 10 µM at CYP3A4 is 34%. In the data set with Plasma [2], the Ratio turned out to be 1.1.
Take `Cc1nccn1CC1CCN(C(=O)CCS(=O)(=O)c2ccc3cc(Cl)ccc3c2)CC1`: in the data set with Plasma [1], the Activity was found to be 7.7 µM. The same molecule gave a concentration for half-maximal inhibition (IC50) against Coagulation factor X of 910 nM.
For the molecule `Cn1cncc1C1CCN(C(=O)CCS(=O)(=O)c2ccc3cc(Cl)ccc3c2)CC1`, the logD in “physchem” was determined as 2. Further, the Activity in the data set with Plasma [1] came to 0.49 µM; in the data set with Plasma [3], 2.7 µM. Also, at Coagulation factor X, the half-inhibitory concentration (IC50) was found to be 56 nM. The inhibition at 10 µM at CYP3A4 was 82%. Moreover, the Ratio with Plasma [2] was 1.2. Moreover, the pKa in data set [4] was 7.2.
Molecule `Cc1nccn1CCC1CCN(C(=O)CCS(=O)(=O)c2ccc3cc(Cl)ccc3c2)CC1` yielded a logD in “physchem” of 2.2. Besides, the Activity with Plasma [1] was found to be 0.91 µM; in the data set on Plasma [3], 1.7 µM. The molecule further returned an IC50 on Coagulation factor X of 37 nM. The same molecule had an inhibition at 10 µM against CYP3A4 of 38%. In the data set with Plasma [2], the Ratio came out at 1.1. In addition, the pKa in data set [4] came to 7.9.

Values taken from ChEMBL document CHEMBL1150763, “Discovery of imidazo[1,5-c]imidazol-3-ones: weakly basic, orally active factor Xa inhibitors” (J Med Chem, 2008).
